Reference: ChEMBL document CHEMBL5104229, “Novel tetrahydropyrimidinyl-substituted benzimidazoles and benzothiazoles: synthesis, antibacterial activity, DNA interactions and ADME profiling” (RSC Med Chem, 2022)
Converted amounts (≈) assume the structure as drawn. The source made the active and inactive calls. No cut-off for these calls is given here.

Assays:
Staphylococcus aureus = experiment: Antibacterial activity against Staphylococcus aureus ATCC 29213 incubated assessed as inhibition of bacterial growth for 20 to 22 hrs by broth microdilution method; type: functional; conditions: time 20-22 hrs
How it was run: (§1)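 Broth microdilution per CLSI in cation-adjusted Mueller–Hinton broth, twofold dilutions over […]. Inoculum by direct colony suspension, 5 × 10^4 CFU per well. E. coli and S. aureus grown on MHA; E. faecalis, M. catarrhalis and streptococci on MHA with 5% sheep blood; streptococcal broth supplemented with 5% horse serum. MIC read visually after 20–22 h at 37 °C, ambient air.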

Enterococcus faecalis = experiment: Antibacterial activity against Enterococcus faecalis ATCC29212 assessed as inhibition of bacterial growth incubated for 20 to 22 hrs by broth microdilution method; type: functional; conditions: time 20-22 hrs; how it was run: as §1
Moraxella catarrhalis = experiment: Antibacterial activity against Moraxella catarrhalis ATCC 23246 assessed as inhibition of bacterial growth incubated for 20 to 22 hrs by broth microdilution method; type: functional; conditions: time 20-22 hrs; how it was run: as §1
Escherichia coli = experiment: Antibacterial activity against hypersensitive AcrAB deficient Escherichia coli assessed as inhibition of bacterial growth incubated for 20 to 22 hrs by broth microdilution method; type: functional; conditions: time 20-22 hrs; how it was run: as §1
Streptococcus pneumoniae [1] = experiment: Antibacterial activity against Macrolide sensitive Streptococcus pneumoniae clinical isolate B0652 assessed as inhibition of bacterial growth incubated for 20 to 22 hrs by broth microdilution method; type: functional; conditions: time 20-22 hrs
How it was run: (§2)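 CLSI broth microdilution MIC in cation-adjusted Mueller Hinton broth supplemented with 5% horse serum for streptococci. Twofold dilutions across a 128–0.25 range. Strains grown on MHA with 5% sheep blood; inoculum by direct colony suspension, 5 × 10^4 CFU per well. Read visually after 20–22 h at 37 °C in ambient air; azithromycin and ampicillin as reference antibiotics.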

Streptococcus pneumoniae [2] = experiment: Antibacterial activity against Macrolide resistant Streptococcus pneumoniae clinical isolate B0326 assessed as inhibition of bacterial growth incubated for 20 to 22 hrs by broth microdilution method; type: functional; conditions: time 20-22 hrs; how it was run: as §2
Streptococcus pyogenes [3] = experiment: Antibacterial activity against Macrolide sensitive Streptococcus pyogenes clinical isolate B0542 assessed as inhibition of bacterial growth incubated for 20 to 22 hrs by broth microdilution method; type: functional; conditions: time 20-22 hrs; how it was run: as §1
Streptococcus pyogenes [4] = experiment: Antibacterial activity against Macrolide resistant Streptococcus pyogenes clinical isolate B0545 assessed as inhibition of bacterial growth incubated for 20 to 22 hrs by broth microdilution method; type: functional; conditions: time 20-22 hrs; how it was run: as §2
AT rich DNA [5] = experiment: Binding affinity to double stranded [poly(dA-dT)2] DNA (unknown origin) assessed as binding constant at pH 7 by fluorescence spectroscopy; type: nucleic-acid assay; conditions: Homo sapiens
How it was run: (§3)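 Fluorimetric titration at 25 °C, sodium cacodylate buffer pH 7.0, I = 0.05 mol dm−3: polynucleotide portions added to compound (e.g. 1 × 10−6 mol dm−3). Excitation ≥ 300 nm to avoid inner filter effect. Data fitted by Scatchard equation, recalculated at fixed n = 0.2 [bound compound]/[polynucleotide]; I/I0 is the calculated complex fluorescence over starting compound fluorescence.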

AT rich DNA [6] = experiment: Binding affinity to double stranded [poly(dA-dT)2] DNA (unknown origin) assessed as change in fluorescence intensity at pH 7 by fluorescence spectroscopy relative to control; type: nucleic-acid assay; conditions: Homo sapiens; how it was run: as §3
Calf thymus DNA [7] = experiment: Binding affinity to calf thymus double stranded DNA assessed as stabilization of DNA by measuring change in melting temperature at pH 7 by UV/Vis-spectrophotometry; type: nucleic-acid assay; conditions: Bos taurus
How it was run: (§4)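 Thermal denaturation in sodium cacodylate buffer, pH 7.0, I = 0.05 mol dm−3, compound/polynucleotide ratio r = 0.3. Absorbance at 260 nm followed versus temperature, ligand absorbance subtracted, scale normalized. Tm from first-derivative maximum, checked by tangent method. ΔTm = Tm(complex) − Tm(free nucleic acid), mean of at least two runs, error ±0.5 °C. ctDNA sonicated and filtered.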

AT rich DNA [8] = experiment: Binding affinity to double stranded [poly(dA-dT)2] DNA (unknown origin) assessed as stabilization of DNA by measuring change in melting temperature at pH 7 by UV/Vis-spectrophotometry; type: nucleic-acid assay; conditions: Homo sapiens; how it was run: as §4
Calf thymus DNA [9] = experiment: Binding affinity to calf thymus double stranded DNA minor groove assessed as assessed as effect on CD spectrum at pH 7 by CD spectroscopy; type: nucleic-acid assay; conditions: Bos taurus
How it was run: (§5)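 CD titration at 25 °C, sodium cacodylate buffer pH 7, I = 0.05 mol dm−3: portions of compound stock (1 × 10−3 mol dm−3 in water, or DMSO for one compound) added to polynucleotide, e.g. poly(dAdT)2 at 2.0 × 10−5 mol dm−3. Scan 500–220 nm, 200 nm min−1, 3 accumulations. Polynucleotide concentration as phosphate.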

AT rich DNA [10] = experiment: Binding affinity to double stranded [poly(dA-dT)2] DNA (unknown origin) minor groove assessed as effect on CD spectrum at pH 7 by CD spectroscopy; type: nucleic-acid assay; how it was run: as §5
[11] = Cytotoxicity against human HepG2 cells assessed as reduction in cell viability incubated overnight by MTT assay; type: toxicity, cell-based

| Structure (SMILES) | MIC (Staphylococcus aureus) [µg/mL] | MIC (Enterococcus faecalis) [µg/mL] | MIC (Moraxella catarrhalis) [µg/mL] | MIC (Escherichia coli) [µg/mL] | MIC (Streptococcus pneumoniae [1]) [µg/mL] | MIC (Streptococcus pneumoniae [2]) [µg/mL] | MIC (Streptococcus pyogenes [3]) [µg/mL] | MIC (Streptococcus pyogenes [4]) [µg/mL] | log Ks (AT rich DNA [5]) | fold change (FC) (AT rich DNA [6]) | ΔTm (Calf thymus DNA [7]) [°C] | ΔTm (AT rich DNA [8]) [°C] | Activity (Calf thymus DNA [9]) | Activity (AT rich DNA [10]) | IC50 [11] [µM] |
| --- | --- | --- | --- | --- | --- | --- | --- | --- | --- | --- | --- | --- | --- | --- | --- |
| CC[C@H]1OC(=O)[C@H](C)[C@@H](O[C@H]2C[C@@](C)(OC)[C@@H](O)[C@H](C)O2)[C@H](C)[C@@H](O[C@@H]2O[C@H](C)C[C@H](N(C)C)[C@H]2O)[C@](C)(O)C[C@@H](C)CN(C)[C@H](C)[C@@H](O)[C@]1(C)O [AZITHROMYCIN] | 2 (≈ 2.67 µM) | 0.125 (≈ 0.167 µM) | 8 (≈ 10.7 µM) | 0.5 (≈ 0.668 µM) | 0.125 (≈ 0.167 µM) | 16 (≈ 21.4 µM) | 0.125 (≈ 0.167 µM) | 8 (≈ 10.7 µM) |  |  |  |  |  |  |  |
| Cl.O=C(COc1ccc(-c2nc3ccc(C4=NCCCN4)cc3s2)cc1)c1ccccc1 | 128 | > 128 | 8 | 32 |  |  |  |  | 5.3 | 4.9 | 0 | 3.1 | Active | Active |  |
| COc1cc(-c2nc3ccc(C4=NCCCN4)cc3s2)ccc1OCc1cn(Cc2ccccc2)nn1.Cl | > 128 | 128 | 16 | 64 |  |  |  |  |  |  |  |  |  |  |  |
| Cl.c1ccc(Cn2cc(COc3ccc(-c4nc5ccc(C6=NCCCN6)cc5s4)cc3)nn2)cc1 | 128 | 128 | 4 | 32 |  |  |  |  |  |  |  |  |  |  |  |
| Cl.c1cc(-c2nc3ccc(C4=NCCCN4)cc3s2)ccc1OCc1c[nH]nn1 | > 128 | > 128 | 32 | > 128 |  |  |  |  |  |  |  |  |  |  |  |
| COc1cc(-c2nc3ccc(C4=NCCCN4)cc3s2)ccc1OCc1c[nH]nn1.Cl | > 128 | > 128 | 32 | 128 |  |  |  |  |  |  |  |  |  |  |  |
| Cl.O=C(COc1ccc(-c2nc3ccc(C4=NCCCN4)cc3s2)cc1F)c1ccccc1 | 128 | 128 | 4 | 16 | 32 | 128 | 32 | 128 |  |  | 0 | 3.8 | Active | Active | > 100 |
| COc1cc(-c2nc3ccc(C4=NCCCN4)cc3s2)ccc1OCc1ccccn1.Cl | > 128 | > 128 | 32 | 128 |  |  |  |  |  |  |  |  |  |  |  |
| CC1(C)S[C@@H]2[C@H](NC(=O)[C@H](N)c3ccccc3)C(=O)N2[C@H]1C(=O)O [AMPICILLIN] |  |  |  |  | 0.25 (≈ 0.715 µM) | 0.25 (≈ 0.715 µM) | 0.25 (≈ 0.715 µM) | 0.25 (≈ 0.715 µM) |  |  |  |  |  |  |  |
| Cl.Fc1cc(-c2nc3ccc(C4=NCCCN4)cc3s2)ccc1OCc1c[nH]nn1 | 128 | > 128 | > 128 | > 128 |  |  |  |  |  |  |  |  |  |  |  |
